ChEMBL document CHEMBL1687785, “ampG gene of Pseudomonas aeruginosa and its role in β-lactamase expression” (2010)
In brackets after ≈: the same amount, converted by molar mass.

How the values were obtained:
Format in all cases: functional
Pseudomonas aeruginosa [1] = test: Antimicrobial activity against ampG, ampGh1 deficient Pseudomonas aeruginosa PAK after 16 to 20 hrs by broth microdilution method
Procedure, shortened: (§1)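 CLSI broth microdilution in Mueller-Hinton broth, serial 2-fold antibiotic dilutions. Inoculum about 10^4 cells per well, taken from starter cultures grown to OD600 0.5. MIC was the lowest antibiotic concentration preventing growth after 16 to 20 h at 37°C. Each MIC was determined in triplicate.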

Pseudomonas aeruginosa [2] = test: Antimicrobial activity against ampG deficient Pseudomonas aeruginosa PAK after 16 to 20 hrs by broth microdilution method; procedure, shortened: as §1
Pseudomonas aeruginosa [3] = test: Antimicrobial activity against ampD, […], ampDh2 deficient Pseudomonas aeruginosa PAO1 after 16 to 20 hrs by broth microdilution method; procedure, shortened: as §1
Pseudomonas aeruginosa [4] = test: Antimicrobial activity against ampD, ampDh2, ampDh3 and ampG deficient Pseudomonas aeruginosa PAO1 after 16 to 20 hrs by broth microdilution method; procedure, shortened: as §1
Pseudomonas aeruginosa [5] = test: Antimicrobial activity against Pseudomonas aeruginosa PAK after 16 to 20 hrs by broth microdilution method
Procedure, shortened: (§2)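 CLSI broth microdilution: 2-fold serial antibiotic dilutions in Mueller-Hinton broth, inoculated with about 10^4 cells per 100 μl from starter cultures grown to OD600 0.5. MIC is the lowest concentration preventing growth after 16-20 h at 37°C. Triplicate.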

Pseudomonas aeruginosa [6] = test: Antimicrobial activity against ampGh1 deficient Pseudomonas aeruginosa PAO1 after 16 to 20 hrs by broth microdilution method; procedure, shortened: as §1
Pseudomonas aeruginosa [7] = test: Antimicrobial activity against ampG deficient Pseudomonas aeruginosa PAK harboring pZY0901 conferring resistance to gentamycin after 16 to 20 hrs by broth microdilution method; procedure, shortened: as §1
Pseudomonas aeruginosa [8] = test: Antimicrobial activity against ampG, ampGh1 deficient Pseudomonas aeruginosa PAO1 after 16 to 20 hrs by broth microdilution method; procedure, shortened: as §1
Pseudomonas aeruginosa [9] = test: Antimicrobial activity against Pseudomonas aeruginosa PAO1 after 16 to 20 hrs by broth microdilution method; procedure, shortened: as §2
Pseudomonas aeruginosa [10] = test: Antimicrobial activity against ampGh1 deficient Pseudomonas aeruginosa PAK after 16 to 20 hrs by broth microdilution method; procedure, shortened: as §1
Pseudomonas aeruginosa [11] = test: Antimicrobial activity against ampD, ampDh2, ampDh3 and ampG deficient Pseudomonas aeruginosa PAO1 harboring pZY0901 conferring resistance to gentamycin after 16 to 20 hrs by broth microdilution method; procedure, shortened: as §1
Pseudomonas aeruginosa [12] = test: Antimicrobial activity against ampD, ampDh2, ampDh3 and ampGh1 deficient Pseudomonas aeruginosa PAO1 after 16 to 20 hrs by broth microdilution method; procedure, shortened: as §1
Pseudomonas aeruginosa [13] = test: Antimicrobial activity against ampG deficient Pseudomonas aeruginosa PAO1 harboring pZY0908 conferring resistance to gentamycin after 16 to 20 hrs by broth microdilution method; procedure, shortened: as §1
Pseudomonas aeruginosa [14] = test: Antimicrobial activity against ampG deficient Pseudomonas aeruginosa PAO1 after 16 to 20 hrs by broth microdilution method; procedure, shortened: as §1
Pseudomonas aeruginosa [15] = test: Antimicrobial activity against ampG deficient Pseudomonas aeruginosa PAK harboring pUCP24 conferring resistance to gentamycin after 16 to 20 hrs by broth microdilution method; procedure, shortened: as §1
Pseudomonas aeruginosa [16] = test: Antimicrobial activity against ampG deficient Pseudomonas aeruginosa PAO1 harboring pZY0901 conferring resistance to gentamycin after 16 to 20 hrs by broth microdilution method; procedure, shortened: as §1
Pseudomonas aeruginosa [17] = test: Antimicrobial activity against ampD, ampDh2, ampDh3 and ampG deficient Pseudomonas aeruginosa PAO1 harboring pUCP24 conferring resistance to gentamycin after 16 to 20 hrs by broth microdilution method; procedure, shortened: as §1
Pseudomonas aeruginosa [18] = test: Antimicrobial activity against ampG deficient Pseudomonas aeruginosa PAO1 harboring pUCP24 conferring resistance to gentamycin after 16 to 20 hrs by broth microdilution method; procedure, shortened: as §1
Pseudomonas aeruginosa [19] = test: Antimicrobial activity against ampG, ampGh1 deficient Pseudomonas aeruginosa PAO1 after 16 to 20 hrs by broth microdilution method in presence of 120 uM carbonyl cyanide m-chlorophenyl-hydrazone
Procedure, shortened: (§3)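 CLSI broth microdilution in Mueller-Hinton broth with serial antibiotic dilutions. CCCP was added from a 10 mM DMSO stock to 120 μM final, then the bacterial culture was added as inoculum (about 10^4 cells from OD600 0.5 starter cultures). MIC was the lowest concentration preventing growth after 16 to 20 h at 37°C, run in triplicate.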

Escherichia coli [20] = test: Antimicrobial activity against tetracycline resistant Escherichia coli SNO301-1 harboring pEC1C carrying ampC, ampR from Enterobacter cloacae after 16 to 20 hrs by broth microdilution method
Procedure, shortened: (§4)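 CLSI broth microdilution: serial 2-fold β-lactam dilutions in Mueller-Hinton broth, inoculum about 10^4 cells from starter cultures at OD600 0.5; MIC read as lowest concentration preventing growth after 16 to 20 h at 37°C; triplicate determinations.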

Pseudomonas aeruginosa [21] = test: Antimicrobial activity against ampG deficient Pseudomonas aeruginosa PAO1 after 16 to 20 hrs by broth microdilution method in presence of 120 uM carbonyl cyanide m-chlorophenyl-hydrazone; procedure, shortened: as §3
Pseudomonas aeruginosa [22] = test: Antimicrobial activity against Pseudomonas aeruginosa PAO1 after 16 to 20 hrs by broth microdilution method in presence of 120 uM carbonyl cyanide m-chlorophenyl-hydrazone
Procedure, shortened: (§5)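 CLSI broth microdilution in Mueller-Hinton broth with CCCP added from a 10 mM DMSO stock to 120 μM final, alongside 2-fold serial antibiotic dilutions. Inoculum from starter cultures grown to OD600 0.5. MIC is the lowest concentration preventing growth after 16-20 h at 37°C. Triplicate.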

Escherichia coli [23] = test: Antimicrobial activity against gentamycin resistant Escherichia coli SNO301-1 harboring pEC1C carrying ampC, ampR from Enterobacter cloacae after 16 to 20 hrs by broth microdilution method; procedure, shortened: as §4
Pseudomonas aeruginosa [24] = test: Antimicrobial activity against ampG deficient Pseudomonas aeruginosa PAO1 harboring pZY0901 conferring resistance to gentamycin after 16 to 20 hrs by broth microdilution method in presence of 120 uM carbonyl cyanide m-chlorophenyl-hydrazone; procedure, shortened: as §3
Pseudomonas aeruginosa [25] = test: Antimicrobial activity against ampD, ampDh2, ampDh3 and ampG deficient Pseudomonas aeruginosa PAO1 after 16 to 20 hrs by broth microdilution method in presence of 120 uM carbonyl cyanide m-chlorophenyl-hydrazone; procedure, shortened: as §3
Pseudomonas aeruginosa [26] = test: Antimicrobial activity against ampD, ampDh2, ampDh3 deficient Pseudomonas aeruginosa PAO1 after 16 to 20 hrs by broth microdilution method in presence of 120 uM carbonyl cyanide m-chlorophenyl-hydrazone; procedure, shortened: as §3
Pseudomonas aeruginosa [27] = test: Antimicrobial activity against ampD, ampDh2, ampDh3 and ampGh1 deficient Pseudomonas aeruginosa PAO1 after 16 to 20 hrs by broth microdilution method in presence of 120 uM carbonyl cyanide m-chlorophenyl-hydrazone; procedure, shortened: as §3
Pseudomonas aeruginosa [28] = test: Antimicrobial activity against ampGh1 deficient Pseudomonas aeruginosa PAK after 16 to 20 hrs by broth microdilution method in presence of 120 uM carbonyl cyanide m-chlorophenyl-hydrazone; procedure, shortened: as §3
Pseudomonas aeruginosa [29] = test: Antimicrobial activity against ampD, ampDh2, ampDh3 and ampG deficient Pseudomonas aeruginosa PAO1 harboring pZY0901 conferring resistance to gentamycin after 16 to 20 hrs by broth microdilution method in presence of 120 uM carbonyl cyanide m-chlorophenyl-hydrazone; procedure, shortened: as §3
Pseudomonas aeruginosa [30] = test: Antimicrobial activity against ampG deficient Pseudomonas aeruginosa PAK harboring pZY0901 conferring resistance to gentamycin after 16 to 20 hrs by broth microdilution method in presence of 120 uM carbonyl cyanide m-chlorophenyl-hydrazone; procedure, shortened: as §3
Pseudomonas aeruginosa [31] = test: Antimicrobial activity against ampG deficient Pseudomonas aeruginosa PAK harboring pUCP24 conferring resistance to gentamycin after 16 to 20 hrs by broth microdilution method in presence of 120 uM carbonyl cyanide m-chlorophenyl-hydrazone; procedure, shortened: as §3
Pseudomonas aeruginosa [32] = test: Antimicrobial activity against ampGh1 deficient Pseudomonas aeruginosa PAO1 after 16 to 20 hrs by broth microdilution method in presence of 120 uM carbonyl cyanide m-chlorophenyl-hydrazone
Procedure, shortened: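 Serial 2-fold dilutions of β-lactam in Mueller-Hinton broth with CCCP added from a 10 mM DMSO stock to 120 μM final; inoculum about 10^4 cells from cultures grown to OD600 0.5; MIC taken as lowest concentration preventing growth after 16 to 20 h at 37°C; triplicate.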

Pseudomonas aeruginosa [33] = test: Antimicrobial activity against ampG deficient Pseudomonas aeruginosa PAK after 16 to 20 hrs by broth microdilution method in presence of 120 uM carbonyl cyanide m-chlorophenyl-hydrazone; procedure, shortened: as §3
Pseudomonas aeruginosa [34] = test: Antimicrobial activity against ampD, ampDh2, ampDh3 and ampG deficient Pseudomonas aeruginosa PAO1 harboring pUCP24 conferring resistance to gentamycin after 16 to 20 hrs by broth microdilution method in presence of 120 uM carbonyl cyanide m-chlorophenyl-hydrazone; procedure, shortened: as §3
Escherichia coli [35] = test: Antimicrobial activity against kanamycin resistant Escherichia coli SNO301-1 harboring pEC1C carrying ampC, ampR from Enterobacter cloacae after 16 to 20 hrs by broth microdilution method; procedure, shortened: as §4
Pseudomonas aeruginosa [36] = test: Antimicrobial activity against Pseudomonas aeruginosa PAK after 16 to 20 hrs by broth microdilution method in presence of 120 uM carbonyl cyanide m-chlorophenyl-hydrazone; procedure, shortened: as §5
Pseudomonas aeruginosa [37] = test: Antimicrobial activity against ampG deficient Pseudomonas aeruginosa PAO1 harboring pUCP24 conferring resistance to gentamycin after 16 to 20 hrs by broth microdilution method in presence of 120 uM carbonyl cyanide m-chlorophenyl-hydrazone; procedure, shortened: as §3
Pseudomonas aeruginosa [38] = test: Antimicrobial activity against ampG, ampGh1 deficient Pseudomonas aeruginosa PAK after 16 to 20 hrs by broth microdilution method in presence of 120 uM carbonyl cyanide m-chlorophenyl-hydrazone; procedure, shortened: as §3

| SMILES | MIC (Pseudomonas aeruginosa [1]) [µg/mL] | MIC (Pseudomonas aeruginosa [2]) [µg/mL] | MIC (Pseudomonas aeruginosa [3]) [µg/mL] | MIC (Pseudomonas aeruginosa [4]) [µg/mL] | MIC (Pseudomonas aeruginosa [5]) [µg/mL] | MIC (Pseudomonas aeruginosa [6]) [µg/mL] | MIC (Pseudomonas aeruginosa [7]) [µg/mL] | MIC (Pseudomonas aeruginosa [8]) [µg/mL] | MIC (Pseudomonas aeruginosa [9]) [µg/mL] | MIC (Pseudomonas aeruginosa [10]) [µg/mL] | MIC (Pseudomonas aeruginosa [11]) [µg/mL] | MIC (Pseudomonas aeruginosa [12]) [µg/mL] | MIC (Pseudomonas aeruginosa [13]) [µg/mL] | MIC (Pseudomonas aeruginosa [14]) [µg/mL] | MIC (Pseudomonas aeruginosa [15]) [µg/mL] | MIC (Pseudomonas aeruginosa [16]) [µg/mL] | MIC (Pseudomonas aeruginosa [17]) [µg/mL] | MIC (Pseudomonas aeruginosa [18]) [µg/mL] | also measured |
| --- | --- | --- | --- | --- | --- | --- | --- | --- | --- | --- | --- | --- | --- | --- | --- | --- | --- | --- | --- |
| CC(C)(O/N=C(\C(=O)N[C@@H]1C(=O)N2C(C(=O)[O-])=C(C[n+]3ccccc3)CS[C@H]12)c1csc(N)n1)C(=O)O [CEFTAZIDIME] | 1 (≈ 1.83 µM) | 1 (≈ 1.83 µM) | 32 (≈ 58.5 µM) | 1 (≈ 1.83 µM) | 1 (≈ 1.83 µM) | 1 (≈ 1.83 µM) | 32 (≈ 58.5 µM) | 1 (≈ 1.83 µM) | 1 (≈ 1.83 µM) | 1 (≈ 1.83 µM) | 32 (≈ 58.5 µM) | 32 (≈ 58.5 µM) | 1 (≈ 1.83 µM) | 1 (≈ 1.83 µM) | 1 (≈ 1.83 µM) | 16 (≈ 29.3 µM) | 1 (≈ 1.83 µM) | 1 (≈ 1.83 µM) | – |
| CO/N=C(\C(=O)N[C@@H]1C(=O)N2C(C(=O)O)=C(COC(C)=O)CS[C@H]12)c1csc(N)n1 [CEFOTAXIME] | 8 (≈ 17.6 µM) | 8 (≈ 17.6 µM) | 512 (≈ 1120 µM) | 4 (≈ 8.78 µM) | 8 (≈ 17.6 µM) | 16 (≈ 35.1 µM) | 512 (≈ 1120 µM) | 8 (≈ 17.6 µM) | 16 (≈ 35.1 µM) | 8 (≈ 17.6 µM) | 512 (≈ 1120 µM) | 256 (≈ 562 µM) | 8 (≈ 17.6 µM) | 8 (≈ 17.6 µM) | 4 (≈ 8.78 µM) | 256 (≈ 562 µM) | 4 (≈ 8.78 µM) | 8 (≈ 17.6 µM) | MIC (Pseudomonas aeruginosa [19]): 4 µg/mL; MIC (Escherichia coli [20]): < 2 µg/mL; MIC (Pseudomonas aeruginosa [21]): 4 µg/mL; MIC (Pseudomonas aeruginosa [22]): 8 µg/mL; MIC (Escherichia coli [23]): 32 µg/mL (≈ 70.3 µM); MIC (Pseudomonas aeruginosa [24]): 128 µg/mL; MIC (Pseudomonas aeruginosa [25]): 4 µg/mL; MIC (Pseudomonas aeruginosa [26]): 64 µg/mL; MIC (Pseudomonas aeruginosa [27]): 64 µg/mL; MIC (Pseudomonas aeruginosa [28]): 8 µg/mL; MIC (Pseudomonas aeruginosa [29]): 64 µg/mL; MIC (Pseudomonas aeruginosa [30]): 256 µg/mL; MIC (Pseudomonas aeruginosa [31]): 4 µg/mL; MIC (Pseudomonas aeruginosa [32]): 8 µg/mL; MIC (Pseudomonas aeruginosa [33]): 4 µg/mL; MIC (Pseudomonas aeruginosa [34]): 4 µg/mL; MIC (Escherichia coli [35]): 64 µg/mL (≈ 141 µM); MIC (Pseudomonas aeruginosa [36]): 8 µg/mL; MIC (Pseudomonas aeruginosa [37]): 4 µg/mL; MIC (Pseudomonas aeruginosa [38]): 4 µg/mL |
